Assay results published in ChEMBL document CHEMBL1128448, “Synthesis and antifungal activity of new azole derivatives containing an N-acylmorpholine ring” (1995).
Converted amounts (≈) assume the structure as drawn.

What was measured:
Format in all cases: functional
Aspergillus fumigatus = assay: In vitro evaluation of minimum inhibitory concentration against Aspergillus fumigatus 33
How it was run: (§1)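 Stocks are 800 μg/mL in 50% ethanol. Each plate gets 10 μL of inoculum at 10^5 cfu/mL. Incubation at 25 °C, 48 h for yeasts and 120 h for dermatophytes and molds. Organisms are ATCC strains or clinical isolates.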

Aspergillus niger = assay: In vitro evaluation of minimum inhibitory concentration against Aspergillus niger 18; settings: Aspergillus niger; read-out: MIC; how it was run: as §1
Candida albicans [1] = assay: In vitro evaluation of minimum inhibitory concentration against Candida albicans 76; settings: Candida albicans; read-out: MIC; how it was run: as §1
Candida albicans [2] = assay: In vivo evaluation of minimum inhibitory concentration against Candida albicans 406; settings: Candida albicans; read-out: MIC
How it was run: (§2)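 Broth macrodilution MIC following NCCLS M27-P, in RPMI-1640 buffered with 0.165 M MOPS. Fluconazole was dissolved in water and other drugs in DMSO. C. parapsilosis ATCC 22019 served as the reference strain in every run. MIC was the lowest concentration giving turbidity at or below the 80% inhibition standard.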

Candida albicans [3] = assay: In vivo evaluation of minimum inhibitory concentration against Candida albicans 60; settings: Candida albicans; read-out: MIC; how it was run: as §2
Candida albicans [4] = assay: Evaluation of In vitro antifungal activity against Candida albicans 2.01 by broth macro dilution method
How it was run: (§3)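 Yeast MIC and MFC by broth macrodilution per NCCLS M27-P in RPMI-1640 buffered with 0.165 M MOPS. Fluconazole in sterile water, other drugs in DMSO. C. parapsilosis ATCC 22019 is the reference strain in each run. MIC is the lowest concentration with turbidity ≤ the 80% inhibition standard. For MFC, 0.04 mL from clear tubes is plated on Sabouraud agar; MFC is the lowest concentration giving ≤1 colony.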

Candida albicans [5] = assay: Evaluation of In vitro antifungal activity against Candida albicans 31 by broth macro dilution method; how it was run: as §3
Candida albicans [6] = assay: Evaluation of In vitro antifungal activity against Candida albicans 406 by broth macro dilution method; how it was run: as §3
Candida albicans [7] = assay: Evaluation of In vitro antifungal activity against Candida albicans 76 by broth macro dilution method; how it was run: as §3
Candida albicans [8] = assay: Evaluation of In vitro antifungal activity against Candida albicans ATCC 10231 by broth macro dilution method; how it was run: as §3
Candida albicans [9] = assay: Evaluation of In vitro antifungal activity against Candida albicans C52 by broth macro dilution method; how it was run: as §3
Candida albicans [10] = assay: Evaluation of […] antifungal activity against Candida albicans 60 by broth macro dilution method; how it was run: as §3
[11] = system: Meyerozyma guilliermondii; assay: Evaluation of In vitro antifungal activity against Candida guilliermondii 26 by broth macro dilution method; how it was run: as §3
[12] = system: Meyerozyma guilliermondii; assay: In vitro evaluation of minimum inhibitory concentration against Candida guilliermondii 26; how it was run: as §1
Pichia kudriavzevii [13] = assay: Evaluation of In vitro antifungal activity against Candida krusei 70 by broth macro dilution method; how it was run: as §3
Pichia kudriavzevii [14] = assay: In vitro evaluation of minimum inhibitory concentration against Candida krusei 70; how it was run: as §1
Kluyveromyces marxianus [15] = assay: Evaluation of In vitro antifungal activity against Candida pseudotropicalis ATCC 28838 by broth macro dilution method; how it was run: as §3
Kluyveromyces marxianus [16] = assay: Evaluation of In vitro antifungal activity against yeasts by broth macro dilution method; how it was run: as §3
Candida parapsilosis [17] = assay: Evaluation of In vitro antifungal activity against Candida parapsilosis ATCC 22019 by broth macro dilution method; settings: Lodderomyces parapsilosis; how it was run: as §3
Candida parapsilosis [18] = assay: Evaluation of In vitro antifungal activity against Candida parapsilosis C292 by broth macro dilution method; settings: Lodderomyces parapsilosis; how it was run: as §3
Candida parapsilosis [19] = assay: Evaluation of In vitro antifungal activity against Candida parapsilosis C74 by broth macro dilution method; settings: Lodderomyces parapsilosis; how it was run: as §3
Candida parapsilosis [20] = assay: In vitro evaluation of minimum inhibitory concentration against Candida parapsilosis 61; how it was run: as §1
Candida tropicalis [21] = assay: Evaluation of In vitro antifungal activity against Candida tropicalis 2.11 by broth macro dilution method; how it was run: as §3
Candida tropicalis [22] = assay: Evaluation of In vitro antifungal activity against Candida tropicalis 50 by broth macro dilution method; how it was run: as §3

C[C@@H](NC(=O)c1ccc(C(F)(F)F)cc1)[C@](O)(Cn1cncn1)c1ccc(F)cc1F
MIC (Aspergillus fumigatus): 20 mg/L (≈ 45.4 µM) | MIC (Aspergillus niger): 40 mg/L (≈ 90.8 µM) | MIC (Candida albicans [1]): 80 mg/L (≈ 182 µM) | MIC (Candida albicans [2]): 0.15 mg/L (≈ 0.341 µM) | MIC (Candida albicans [3]): 0.15 mg/L (≈ 0.341 µM) | MFC (Candida albicans [4]): > 64 mg/L | MIC (Candida albicans [4]): 0.125 mg/L (≈ 0.284 µM) | MFC (Candida albicans [5]): > 64 mg/L | MIC (Candida albicans [5]): < 0.031 mg/L | MFC (Candida albicans [6]): > 64 mg/L | MIC (Candida albicans [6]): < 0.031 mg/L | MFC (Candida albicans [7]): > 64 mg/L | MIC (Candida albicans [7]): < 0.031 mg/L | MFC (Candida albicans [8]): > 64 mg/L | MIC (Candida albicans [8]): 0.063 mg/L (≈ 0.143 µM) | MFC (Candida albicans [9]): > 64 mg/L | MIC (Candida albicans [9]): < 0.031 mg/L | MIC (Candida albicans [10]): < 0.031 mg/L | MFC [11]: 4 mg/L (≈ 9.08 µM) | MIC [11]: 0.25 mg/L (≈ 0.568 µM) | MIC [12]: 0.63 mg/L (≈ 1.43 µM) | MFC (Pichia kudriavzevii [13]): 8 mg/L (≈ 18.2 µM) | MIC (Pichia kudriavzevii [13]): 2 mg/L (≈ 4.54 µM) | MIC (Pichia kudriavzevii [14]): 20 mg/L (≈ 45.4 µM) | MFC (Kluyveromyces marxianus [15]): 2 mg/L (≈ 4.54 µM) | MIC (Kluyveromyces marxianus [16]): < 0.031 mg/L | MFC (Candida parapsilosis [17]): 2 mg/L (≈ 4.54 µM) | MIC (Candida parapsilosis [17]): 0.125 mg/L (≈ 0.284 µM) | MFC (Candida parapsilosis [18]): 4 mg/L (≈ 9.08 µM) | MIC (Candida parapsilosis [18]): 0.063 mg/L (≈ 0.143 µM) | MFC (Candida parapsilosis [19]): 0.125 mg/L (≈ 0.284 µM) | MIC (Candida parapsilosis [19]): ≤ 0.031 mg/L | MIC (Candida parapsilosis [20]): 2.5 mg/L (≈ 5.68 µM) | MFC (Candida tropicalis [21]): 64 mg/L (≈ 145 µM) | MIC (Candida tropicalis [21]): 0.25 mg/L (≈ 0.568 µM) | MFC (Candida tropicalis [22]): > 64 mg/L
